Assay [1] concerns the target Tubulin (Sus scrofa, UniProt P02554+P02550). In words: Inhibition of pig brain tubulin polymerization by spectrophotometry. Summed up:
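Pig brain microtubule protein from three assembly/disassembly cycles, tubulin purified by phosphocellulose chromatography. Polymerization in PEM buffer (100 mM PIPES, 1 mM EGTA, 1 mM MgCl2) with 1 mM GTP and 5% glycerol at 37 °C, followed by light scattering at 340 nm.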

Assay [2] has as its system Bel-7402. In words: Antiproliferative activity against human Bel7402 cells after 72 hrs by sulforhodamine B assay. The format is functional, cell-based. Particulars: Bel-7402, 72 h. In outline:
(§1)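 SRB survival assay: cells seeded in 96-well plates, exposed to a range of compound concentrations for 72 h, fixed with 10% TCA 1 h at 4 °C, stained with 0.4% (w/v) SRB 20 min at room temperature, washed with 1% acetic acid, dye solubilized in 10 mM Tris, absorbance at 510 nm.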

Assay [3] has as its target Tubulin (Sus scrofa) (UniProt P02554+P02550). The assay can be described thus: Displacement of colchicine from pig brain tubulin at 25 uM after 60 mins by fluorescence assay. In outline: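 Tubulin (3 μM) preincubated with colchicine (3 μM) 30 min at 37 °C, then compound added (0–25 μM). Fluorescence spectra (excitation 365 nm, emission 435 nm) recorded after 60 min at 37 °C, buffer blank subtracted.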

The subject of assay [4] is A-431. The assay can be described thus: Antiproliferative activity against human A431 cells after 72 hrs by sulforhodamine B assay. It is filed as functional, cell-based. Particulars: A-431, 72 h. Summed up:
as §1
On the technique in general: Sulforhodamine B stains cellular protein and so reports cell mass.

Assay [5] concerns SK-OV-3. In words: Antiproliferative activity against human SKOV3 cells after 72 hrs by sulforhodamine B assay. It is filed as functional, cell-based. Particulars: SK-OV-3, 72 h. In outline: as §1
Assay [6] deals with HT-29. The assay can be described thus: Antiproliferative activity against human HT-29 cells after 72 hrs by sulforhodamine B assay. It is filed as functional, cell-based. Particulars: HT-29, 72 h. In outline: as §1
The test system of assay [7] is NCI-H460. In words: Antiproliferative activity against human NCI-H460 cells after 72 hrs by sulforhodamine B assay. The format is functional, cell-based. Conditions: NCI-H460, 72 h. Summed up: as §1
For assay [8], the system named is A549. The assay can be described thus: Antiproliferative activity against human A549 cells after 72 hrs by sulforhodamine B assay. The format is functional, cell-based. Particulars: A549, 72 h. Summed up: as §1
Assay [9] deals with KB. In words: Cell cycle arrest in human KB cells assessed as accumulation of cells at G2/M phase after 24 hrs by propidium iodide-based FACScan. It is filed as functional. In outline: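 Subconfluent KB cells exposed to a range of concentrations for 24 h. Adherent plus detached cells collected by trypsinization, fixed overnight in 70% ethanol, stained 30 min at 37 °C with propidium iodide 50 μg/mL plus DNase-free RNase A 50 μg/mL. 10000 cells per group analyzed by flow cytometry.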

Activity calls are given as the source filed them. No cut-off for these calls is given here.

Chain of Tubulin (Sus scrofa) (P02550 whole entry, looked up): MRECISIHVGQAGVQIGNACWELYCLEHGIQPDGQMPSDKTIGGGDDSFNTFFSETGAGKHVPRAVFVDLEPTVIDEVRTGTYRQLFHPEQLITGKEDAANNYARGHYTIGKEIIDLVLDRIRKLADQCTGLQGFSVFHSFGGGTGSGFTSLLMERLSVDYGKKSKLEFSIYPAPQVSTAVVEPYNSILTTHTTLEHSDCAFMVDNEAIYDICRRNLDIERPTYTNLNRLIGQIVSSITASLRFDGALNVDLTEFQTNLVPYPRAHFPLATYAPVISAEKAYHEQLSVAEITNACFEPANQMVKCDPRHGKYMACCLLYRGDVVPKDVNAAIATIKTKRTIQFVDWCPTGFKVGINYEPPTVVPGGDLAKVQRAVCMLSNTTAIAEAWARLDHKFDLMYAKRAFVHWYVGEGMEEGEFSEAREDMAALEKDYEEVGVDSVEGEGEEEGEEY
Chain of Tubulin (Sus scrofa) (P02554 whole entry, looked up): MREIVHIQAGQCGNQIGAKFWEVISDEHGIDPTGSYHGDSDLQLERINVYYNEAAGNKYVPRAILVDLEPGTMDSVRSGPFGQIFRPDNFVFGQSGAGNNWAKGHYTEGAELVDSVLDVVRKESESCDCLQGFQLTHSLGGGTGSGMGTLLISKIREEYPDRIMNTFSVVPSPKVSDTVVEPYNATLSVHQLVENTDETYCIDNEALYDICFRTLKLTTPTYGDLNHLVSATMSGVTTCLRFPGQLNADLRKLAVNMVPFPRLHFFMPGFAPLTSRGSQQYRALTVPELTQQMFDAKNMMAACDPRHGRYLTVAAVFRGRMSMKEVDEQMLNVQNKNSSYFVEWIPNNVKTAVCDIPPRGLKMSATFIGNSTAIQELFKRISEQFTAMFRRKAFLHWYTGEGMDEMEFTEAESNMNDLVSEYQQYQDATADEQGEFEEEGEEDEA

As usually defined, the IC50 is the concentration at which inhibition is half-maximal. Read a high IC50 as a need for much substance. In the case of `CN(C)Cc1ccc(-c2cnc(N)nc2-c2ccccc2O)cc1`, the IC50 in assay [1] was above 50000 nM; in assay [2], above 10000 nM.

As for `Nc1ncc(-c2ccc3[nH]ccc3c2)c(-c2ccccc2O)n1`, the IC50 is above 50000 nM in assay [1] and above 10000 nM in assay [2].

With `Nc1ncc(-c2ccc(N3CCCCC3)cc2)c(-c2ccccc2O)n1`, the IC50 is above 50000 nM in assay [1] and above 10000 nM in assay [2].

What is called EC50 is the midpoint of the concentration-response curve. In the case of `CCC1=C[C@@H]2CN(C1)Cc1c([nH]c3ccccc13)[C@@](C(=O)OC)(c1cc3c(cc1OC)N(C)[C@H]1[C@@](O)(C(=O)OC)[C@H](OC(C)=O)[C@]4(CC)C=CCN5CC[C@]31[C@@H]54)C2` [VINORELBINE], in assay [3], the outcome was inactive. For the same compound, the IC50 was 60 nM in assay [4]; 26.7 nM in [5]; 11.9 nM in assay [6]; 43.7 nM in assay [7]; 64.6 nM in assay [8]. Besides, in assay [9], the EC50 came to 6 nM.

Regarding `CC(C)n1ccc2cc(-c3cnc(N)nc3-c3ccccc3O)ccc21`, the IC50 in assay [1] was determined as 5000 nM; in assay [2], 80 nM; in [4], 760 nM; in assay [5], 760 nM; in [6] it was 918 nM; in assay [7] it was 485 nM. Moreover, half-maximal inhibition in assay [8] (IC50) required 1310 nM.

Regarding `CN1CCN(c2ccc(-c3cnc(N)nc3-c3ccccc3O)cc2)CC1`, the IC50 in assay [1] was above 50000 nM; in [2] it was above 10000 nM.

With `Nc1ncc(-c2ccc(N3CCCC3)cc2)c(-c2ccccc2O)n1`, the IC50 is above 50000 nM in [1] and above 10000 nM in [2].

Regarding `CCn1ccc2c(-c3cnc(N)nc3-c3ccccc3O)cccc21`, the IC50 was above 50000 nM in assay [1] and 1000 nM in assay [2].

For the compound `CCn1ccc2cc(-c3cnc(N)nc3-c3ccccc3O)ccc21`, the IC50 in assay [1] stood at 790 nM; in [2], 16 nM; in [4], 20.3 nM; in [5], 32 nM; in [6], 28.2 nM; in assay [7], 19 nM. In assay [8], this compound showed an IC50 of 62 nM. The result in [3] was Active. Besides, in assay [9], the EC50 was determined as 20 nM.

For `CC(=O)O[C@H]1C(=O)[C@@]2(C)[C@H]([C@H](OC(=O)c3ccccc3)[C@]3(O)C[C@H](OC(=O)[C@H](O)[C@@H](NC(=O)c4ccccc4)c4ccccc4)C(C)=C1C3(C)C)[C@]1(OC(C)=O)CO[C@@H]1C[C@@H]2O` [PACLITAXEL], the IC50 in [4] stood at 9.2 nM; in [5], 14.5 nM; in assay [6], 6.1 nM; in [7] it was 14.6 nM. Besides, the EC50 in [9] came to 2 nM.

Turning to `CN1CCN(Cc2ccc(-c3cnc(N)nc3-c3ccccc3O)cc2)CC1`, the IC50 in assay [1] is above 50000 nM; in [2], above 10000 nM.

Consider `CCn1ccc2cc(-c3cnc(N)nc3-c3ccc(OC)c(OC)c3O)ccc21`, for which the IC50 in [1] is above 50000 nM; in [2], above 10000 nM.

For `CCN(C)c1ccc(-c2cnc(N)nc2-c2ccccc2O)cc1`, the IC50 in assay [1] stood at 2350 nM. This lies in the single-digit micromolar range.

On to `Cn1ccc2cc(-c3cnc(N)nc3-c3ccccc3O)ccc21`, for which the IC50 in assay [1] was 920 nM; in assay [2], 50 nM; in assay [4], 21.7 nM; in assay [5] it was 69.2 nM; in assay [6], 30.8 nM; in assay [7], 20.5 nM. Also, the IC50 in [8] came to 48.2 nM.

Take `COc1cc2c(c(OC)c1OC)-c1ccc(OC)c(=O)cc1[C@@H](NC(C)=O)CC2` [COLCHICINE]: the half-maximal inhibitory concentration (IC50) in [2] is 40 nM; in [4] it was 53.2 nM; in assay [5] it was 71.2 nM; in assay [6], 21.9 nM; in assay [7], 50.6 nM; in assay [8], 37 nM. Also, the EC50 in [9] was found to be 10 nM.

As to `CCn1ccc2cc(-c3cnc(N)nc3-c3cc(OC)ccc3O)ccc21`, the IC50 in assay [1] is above 50000 nM; in [2] it was above 10000 nM.

As to `CCN(CC)c1ccc(-c2cnc(N)nc2-c2ccccc2O)cc1`, the IC50 in assay [1] came to 5570 nM; in assay [2], 100 nM; in assay [4], 76.6 nM; in assay [5], 171 nM; in [6] it was 95.4 nM; in assay [7], 57 nM. This compound also had an IC50 in assay [8] of 241 nM.

As for `Nc1ncc(-c2ccc(CN3CCOCC3)cc2)c(-c2ccccc2O)n1`, the half-maximal inhibitory concentration (IC50) was above 50000 nM in assay [1] and above 10000 nM in assay [2].

Take `CCn1ccc2cc(-c3cnc(N)nc3-c3ccccc3O)cnc21`: the IC50 in [1] is above 50000 nM; in assay [2] it was 1000 nM.

Regarding `CCn1ccc2cc(-c3cnc(N)nc3-c3ccc(OC)cc3O)ccc21`, the IC50 was above 50000 nM in assay [1] and above 10000 nM in [2].

In the case of `CCn1ccc2cc(-c3cnc(N)nc3-c3cc(OC)c(OC)cc3O)ccc21`, the IC50 in assay [1] is above 50000 nM; in assay [2], above 10000 nM.

Regarding `Nc1ncc(-c2ccc(CN3CCCCC3)cc2)c(-c2ccccc2O)n1`, the figures for the IC50 in assay [1] and in assay [2] were above 50000 nM and above 10000 nM, respectively.

As for `CCn1ccc2cc(-c3cnc(N)nc3-c3cc(F)ccc3O)ccc21`, the IC50 was 800 nM in [1]; 10 nM in assay [2]; 45.4 nM in assay [4]; 56.1 nM in assay [5]; 41.8 nM in [6]; 25.8 nM in assay [7]. In addition, in assay [8], the IC50 was determined as 70.4 nM.

For `Nc1ncc(-c2ccc(N3CCOCC3)cc2)c(-c2ccccc2O)n1`, the IC50 in assay [1] was above 50000 nM; in [2], above 10000 nM.

As to `CCn1ccc2ccc(-c3cnc(N)nc3-c3ccccc3O)cc21`, the values for the IC50 in [1] and in [2] were above 50000 nM and above 10000 nM, respectively.
